The source made the active and inactive calls. No cut-off for these calls is given here.

The target of one series is Beta-glucuronidase (Escherichia coli (strain K12), UniProt P05804). The series can be described thus: Prodrug conversion assessed as Escherichia coli beta-glucuronidase mediated MMAE formation after 5 hrs using albumin-conjugated compound by HPLC/HRMS analysis. Type of series: ADME. The note with it: isolated protein. A digest of the protocol: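 Prodrug 0.49 mg.mL-1 was held in 5 % human serum albumin solution at 37 °C for 4 h to form the albumin adduct. The mixture was diluted 1:3 with 0.02 M phosphate buffer (pH 7), then E. coli β-glucuronidase was added. Analysis was by C18 HPLC coupled to ESI-HRMS in positive ion mode.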
Chain of Beta-glucuronidase (P05804 whole entry): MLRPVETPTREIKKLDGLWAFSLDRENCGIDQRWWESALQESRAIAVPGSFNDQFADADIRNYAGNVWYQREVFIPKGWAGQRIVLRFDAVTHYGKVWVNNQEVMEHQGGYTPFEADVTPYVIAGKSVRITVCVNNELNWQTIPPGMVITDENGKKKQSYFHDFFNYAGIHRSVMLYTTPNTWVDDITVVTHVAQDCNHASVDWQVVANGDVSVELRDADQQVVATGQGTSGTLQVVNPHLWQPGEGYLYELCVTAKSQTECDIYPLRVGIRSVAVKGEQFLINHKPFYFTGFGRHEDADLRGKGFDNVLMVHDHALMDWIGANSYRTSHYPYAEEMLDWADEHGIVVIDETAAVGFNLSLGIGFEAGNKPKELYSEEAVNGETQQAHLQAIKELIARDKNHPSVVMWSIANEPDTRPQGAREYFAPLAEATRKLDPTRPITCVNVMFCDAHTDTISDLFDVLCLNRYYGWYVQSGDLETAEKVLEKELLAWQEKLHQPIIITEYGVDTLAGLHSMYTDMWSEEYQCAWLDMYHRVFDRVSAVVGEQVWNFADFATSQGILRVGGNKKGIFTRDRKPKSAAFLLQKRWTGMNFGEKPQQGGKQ

In series [1] the test system is LS174T. The series can be described thus: Inhibition of anchorage-independent colony formation in 3D culture of human LS174T cells at 5 nM measured after 3 days by soft agar colony formation assay. Type of series: functional, cell-based. A digest of the protocol:
(§1)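 LS174T cells (early passage, <10) were grown in EMEM with 10 % FBS. 20x10³ isolated cells were seeded in 0.35 % agarose over a 0.6 % agarose base layer. Colonies grew for 10 days, with fresh medium every 3 days. They were then treated for 3 days at 5 nM, without or with β-glucuronidase (3700 U/well). Colony size was measured by macroscope imaging; mean ± s.e.m. of 5 independent experiments.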

Series [2] concerns LS174T. The series can be described thus: Inhibition of anchorage-independent colony formation in 3D culture of human LS174T cells at 5 nM measured after 3 days in presence of beta-glucuronidase by soft agar colony formation assay. Type of series: functional, cell-based. A digest of the protocol:
as §1

For series [3], the system named is LS174T. The series can be described thus: Antitumor activity against human LS174T cells xenografted in athymic Balb/c mouse assessed as tumor growth inhibition at 3 mg/kg, iv administered on day 17 and 24. Type of series: functional, organism-based. A digest of the protocol:
(§2)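 Eight-week-old male nude mice were implanted subcutaneously in the dorsal flank with 1x10⁶ LS174T cells in PBS/50 % Matrigel (day 0). Mice were randomized into groups of 6 and given iv doses in PBS–2 % DMSO, with a vehicle-injected control group. Tumor length and width were measured by caliper three times weekly; volume = length x width²/2.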
On the technique in general: Xenograft models place foreign cells or tissue in a host animal.

The nature of series [4]: Toxicity in athymic Balb/c mouse xenografted with human LS174T cells assessed as effect on body weight at 3 mg/kg, iv administered on day 17 and 24 measured three times a week. Type of series: organism-based. The conditions noted are these: in vivo. A digest of the protocol:
(§3)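 LS174T subcutaneous xenografts (1x10⁶ cells in PBS/50 % Matrigel) were set up in eight-week-old male nude mice. Groups of 6 received iv injections in PBS–2 % DMSO, with a vehicle control group. Body weight was recorded three times weekly. Mice were euthanized when tumor volume exceeded 2 cm³.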

The target of the next series is Albumin (Homo sapiens, UniProt P02768). Briefly: Binding affinity to human serum albumin at 0.49 mg/ml after 4 hrs by HPLC/HRMS analysis. The note with it: isolated protein.
Chain of Albumin (P02768 whole entry): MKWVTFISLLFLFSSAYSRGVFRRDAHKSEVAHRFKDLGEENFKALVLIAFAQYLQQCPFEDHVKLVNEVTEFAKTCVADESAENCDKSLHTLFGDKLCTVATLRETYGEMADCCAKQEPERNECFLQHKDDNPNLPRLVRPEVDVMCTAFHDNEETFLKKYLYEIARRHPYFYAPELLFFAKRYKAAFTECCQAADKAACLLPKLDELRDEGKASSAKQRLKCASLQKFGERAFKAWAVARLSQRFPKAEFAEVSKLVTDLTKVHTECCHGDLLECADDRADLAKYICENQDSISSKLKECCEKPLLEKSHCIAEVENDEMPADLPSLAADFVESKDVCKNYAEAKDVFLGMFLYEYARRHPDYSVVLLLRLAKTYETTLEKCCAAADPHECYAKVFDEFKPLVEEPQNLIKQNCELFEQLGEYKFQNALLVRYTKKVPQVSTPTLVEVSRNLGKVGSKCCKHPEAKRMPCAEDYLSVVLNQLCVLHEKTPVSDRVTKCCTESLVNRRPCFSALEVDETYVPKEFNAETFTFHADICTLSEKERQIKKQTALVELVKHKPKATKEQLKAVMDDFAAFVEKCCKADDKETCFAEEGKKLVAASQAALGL
Series [5] relates to LS174T. Briefly: Antitumor activity against human LS174T cells xenografted in athymic Balb/c mouse assessed as tumor growth inhibition at 2 mg/kg, iv administered on day 17 and 24. Format: functional, organism-based. A digest of the protocol: as §2
A short description of series [6]: Toxicity in athymic Balb/c mouse xenografted with human LS174T cells assessed as effect on body weight at 2 mg/kg, iv administered on day 17 and 24 measured three times a week. Format: organism-based. The note with it: in vivo. A digest of the protocol: as §3

`CC[C@H](C)[C@@H]([C@@H](CC(=O)N1CCC[C@H]1[C@H](OC)[C@@H](C)C(=O)N[C@H](C)[C@@H](O)c1ccccc1)OC)N(C)C(=O)[C@@H](NC(=O)[C@H](C(C)C)N(C)C(=O)OCc1ccc(NC(=O)OC(Cc2cn(CCOCCOCCOCCOCCOCCOCCOCCOCCOCCOCCNC(=O)CCCCCN3C(=O)C=CC3=O)nn2)c2ccc(O[C@@H]3O[C@H](C(=O)O)[C@@H](O)[C@H](O)[C@H]3O)c([N+](=O)[O-])c2)c(COC(=O)N(C)[C@H](C(=O)N[C@H](C(=O)N(C)[C@@H]([C@@H](C)CC)[C@@H](CC(=O)N2CCC[C@H]2[C@H](OC)[C@@H](C)C(=O)N[C@H](C)[C@@H](O)c2ccccc2)OC)C(C)C)C(C)C)c1)C(C)C` (stereo not given in full): on Beta-glucuronidase, the Drug metabolism result is given as “Metabolite_Detected”. Besides, in the series on LS174T [1], the inhibition entry is “inactive”. Also, in the series with LS174T [2], the inhibition entry was “Active”. The TGI result in the series on LS174T [3] is “Active”. The Activity result in series [4] is recorded as “Non-Toxic”; at Albumin it was “Active”.

Take `CC[C@H](C)[C@@H]([C@@H](CC(=O)N1CCC[C@H]1[C@H](OC)[C@@H](C)C(=O)N[C@H](C)[C@@H](O)c1ccccc1)OC)N(C)C(=O)[C@@H](NC(=O)[C@H](C(C)C)N(C)C(=O)OC(Cc1cn(CCOCCOCCOCCOCCOCCOCCOCCOCCOCCOCCNC(=O)CCCCCN2C(=O)C=CC2=O)nn1)c1ccc(O[C@@H]2O[C@H](C(=O)O)[C@@H](O)[C@H](O)[C@H]2O)c([N+](=O)[O-])c1)C(C)C` (stereo not given in full): the inhibition result in the series with LS174T [1] is “inactive”. For the same molecule, the inhibition result in the series on LS174T [2] is “Active”. Also, in the series with LS174T [5], the TGI entry is “Active”. Besides, the Activity result in series [6] was “Non-Toxic”.

Values taken from ChEMBL document CHEMBL4368881, “A β-glucuronidase-responsive albumin-binding prodrug programmed for the double release of monomethyl auristatin E” (Medchemcomm, 2018).
